Hits are enriched below; roughly 3.1% of the tested compounds scored in any of these assays.
hERG rescue: hERG rescue from dofetilide block, primary screen, cell-based, CHO-hERG, FluxOR thallium flux, dofetilide IC70. Voltage-gated inwardly rectifying potassium channel KCNH2 (Homo sapiens), Q12809. dofetilide IC70 present. activation (rescue from dofetilide block), less the hit threshold, % at 10 µM. 310,000 tested, 0.51% active. AID 1511, 2009;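 active = activation above the mean of controls blocked by dofetilide plus 5 SD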;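 also: thallium influx through hERG after potassium depolarization seen as dye fluorescence rise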
KCNQ1 pot: potentiators or activators of KCNQ1 channel, primary screen, cell-based, thallium flux, high-throughput; AID 2648, 2010; Potassium voltage-gated channel subfamily KQT member 1 (Homo sapiens), P51787; 310,000 tested, 0.35% active; B-score at 10 µM; CHO-K1 KCNQ1, thallium flux FluxOR fluorescence; hits give high values;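 active = fluorescence ratio B-score, a plate-corrected score, at least three library SD, with initial intensity B-score within 5 SD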
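Schedule – 37 °C overnight plating, 90-min dark dye load, 20-min compound pretreatment · System – stable KCNQ1 CHO-K1 line · Probe or stimulus – thallium- and potassium-containing depolarizing buffer · Measured by – kinetic FluxOR fluorescence, 10 s baseline plus 110 s post-stimulus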
KCNQ1 block: inhibitors of human KCNQ1 channel, primary screen, cell-based, thallium flux, high-throughput. CHO-K1 KCNQ1, FluxOR thallium flux fluorescence; hits give high values. B-score at 10 µM. 310,000 tested, 1.3% active;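 active = compounds whose thallium flux B-score, printed positive for inhibition, exceeds three library SD while starting fluorescence stays within three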;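 also: channel opened by potassium depolarization with thallium stimulus after 20 min compound exposure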
KCNK3 block: human KCNK3 channel inhibitors, primary screen, CHO cells, FluxOR thallium flux, B-score. FluxOR fluorescence; hits give low values. B-score at 10 µM. AID 602410, 2012. Potassium channel subfamily K member 3 (Homo sapiens), O14649. 340,000 tested, 0.84% active;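 active = B-score under library mean minus 4 SD, starting fluorescence ratio at most library mean plus 5 SD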;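 also: more negative B-score means stronger inhibition of thallium flux through KCNK3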
KCNK9 block: KCNK9 potassium channel inhibitors, primary screen, HEK293 cells, thallium flux; FluxOR thallium flux fluorescence; hits give low values; B-score at 10 µM; Potassium channel subfamily K member 9 (Homo sapiens), Q9NPC2; 310,000 tested, 1.2% active;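 active = ratio B-score over 3 SD below the library mean, with starting fluorescence within 5 SD of its mean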;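 also: negative B-score means less thallium flux so channel inhibition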
KCNK9 block conf: KCNK9 potassium channel inhibitors, confirmation, HEK293 cells, thallium flux, duplicate | shares compounds with KCNK9 block | FluxOR thallium flux fluorescence | inhibition, % at 10 µM | 4,900 tested, 43% active | AID 492992, 2010;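 active = thallium signal inhibited by more than 5 SD of the compound-free buffer control wells, on both duplicate plates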;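 also: 0% = assay buffer control wells without compound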
Kir2-1 spec: mouse Kir2.1 channel inhibition, confirmation, selectivity assay for KCNK9 modulator project, cell-based, HEK293, thallium flux. 4,900 tested, 4% active. shares compounds with KCNK9 block. Kir2.1 cells, FluxOR thallium flux fluorescence. inhibition, % at 10 µM;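 active = thallium signal drop more than 5 SD beyond the mean of the no-compound control wells, seen in both duplicate plates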;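 also: signal is fluorescence rise after thallium addition divided by baseline fluorescence; plate controls were assay buffer only for no effect and full block by chlorpromazine control for full effect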
Target sequence (P35561 whole entry, looked up): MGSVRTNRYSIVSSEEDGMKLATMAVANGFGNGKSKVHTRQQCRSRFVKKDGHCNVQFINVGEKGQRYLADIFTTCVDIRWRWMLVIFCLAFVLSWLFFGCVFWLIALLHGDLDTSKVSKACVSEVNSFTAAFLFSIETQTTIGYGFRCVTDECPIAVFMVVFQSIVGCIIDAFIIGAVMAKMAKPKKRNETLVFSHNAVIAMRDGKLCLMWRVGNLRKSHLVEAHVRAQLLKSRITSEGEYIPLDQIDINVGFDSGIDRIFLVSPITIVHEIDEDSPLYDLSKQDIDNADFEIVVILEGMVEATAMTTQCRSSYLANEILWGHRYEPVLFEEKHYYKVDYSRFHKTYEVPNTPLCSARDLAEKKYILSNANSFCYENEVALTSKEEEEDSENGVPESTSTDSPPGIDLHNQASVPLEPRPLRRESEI
KCNK9 uninduced: thallium flux in non-induced HEK293 cells, confirmation, counter-screen for KCNK9 inhibitor project, cell-based, second counter screen, non-induced KCNK9-HEK293; shares compounds with KCNK9 block; inhibition, % at 10 µM; 4,900 tested, 40% active; FluxOR thallium flux;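 active = thallium signal drop beyond 5 SD of the untreated control mean, on both duplicate plates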;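 also: plate controls were buffer only IC0 wells for no effect and SID17386958 at its maximal inhibitory level for full effect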
Numbers without * were called inactive; i = inactive; x = no result given.

SMILES	hERG rescue	KCNQ1 pot	KCNQ1 block	KCNK3 block	KCNK9 block	KCNK9 block conf	Kir2-1 spec	KCNK9 uninduced
O=C(/C=C/c1ccccc1)c1cc(Br)ccc(=O)c1O	12*	22*	i	i	i	i	i	i
COc1ccc(OC)c(Nc2ncnc3sccc23)c1	-4	i	i	i	i	x	x	x
Cc1ccc(CN2CCN(/N=C\C(Br)=C\c3ccccc3)CC2)cc1	-1	i	i	i	i	i	i	i
Cc1c(C(=O)N2CCN(c3ncccn3)CC2)oc2c(Cl)cccc12	-10	i	i	i	i	x	x	x
C=CCC1(CC=C)CCCN1C(=O)c1cc(COc2ccc(F)c(F)c2)on1	-5	i	10*	i	i	i	i	i
CC(C)Oc1ccc(C(=O)/C(=C\c2cccs2)c2nc3ccccc3o2)cc1	-12	i	i	i	i	i	i	i
COc1ccc(N(C)S(=O)(=O)c2ccc3c(c2)CCN3C(=O)C2CC2)c(OC)c1	-17	i	i	i	i	x	x	x
O=c1oc2ccccc2c(O)c1Cc1cc(Cl)c2cccnc2c1O	-5	i	i	i	i	i	i	i
COc1cc(CNCCO)cc(Cl)c1OCc1ccc(Cl)cc1Cl	-20	i	i	i	-8.7*	46%*	62%*	i
O=C(NCc1cc(Br)cc(Br)c1OC(=O)c1ccccc1[N+](=O)[O-])c1ccccc1	-13	i	i	i	-9.9*	62%*	i	34%*
CCCCc1ccc(NC(=S)N2CCN(c3ncccn3)CC2)cc1	-10	i	i	i	i	x	x	x
CC(Oc1ccc(Br)cc1)c1nc2c3ccccc3nc(=S)n2[nH]1 (stereo not drawn)	0	10*	i	i	i	i	i	i
CC(=O)c1ccc(N=C2C(=O)Nc3ccccc32)cc1	-3	i	i	i	i	x	x	x
O=S(=O)(N1CCCCC1)n1c(Cc2ccccc2)nc2ccccc21	-5	i	i	i	-21*	76%*	i	42%*
O=C(NNC(=S)Nc1ccc(Cl)cc1Cl)c1ccc(N2CCOCC2)c([N+](=O)[O-])c1	-10	i	6*	i	i	i	i	i
CCOc1cccc(-c2c(C(=O)N/N=C/c3ccsc3)nnn2-c2nonc2N)c1	-10	i	i	i	i	x	x	x
CCOC(=O)C1(CCc2ccccc2)CCN(Cc2cccc3nccnc23)CC1	-2	i	i	i	i	i	i	23%*
CCCCOc1ncnc2c1[nH]c1ccc(F)cc12	-8	i	i	i	i	x	x	x
COc1ccc(NC(=O)c2cc3sccc3n2Cc2ccc(F)cc2)cc1OC	-9	i	i	i	-12*	57%*	i	30%*
O=c1[nH]c(CN2CCCCC2)nc2c1C1(CCCCC1)Cc1ccccc1-2	-3	i	i	i	i	x	x	x
